Laboratory results as given in ChEMBL document CHEMBL1914393, “Chemical scaffolds with structural similarities to siderophores of nonribosomal peptide-polyketide origin as novel antimicrobials against Mycobacterium tuberculosis and Yersinia pestis” (Bioorg Med Chem Lett, 2011).
Values after ≈ are worked out from the molar mass of the structure shown. Active and inactive are the calls of the source.

Key:
[1] = system: Yersinia pestis; experiment: Ratio of MIC90 for Yersinia pestis KIM6-2082.1+ in PMHD medium supplemented with 100 uM FeCl3 to IC50 for Yersinia pestis KIM6-2082.1+ in Fe-deficient PMHD medium; format: functional
[2] = system: Yersinia pestis; experiment: Ratio of IC50 for Yersinia pestis KIM6-2082.1+ in PMHD medium supplemented with 100 uM FeCl3 to IC50 for Yersinia pestis KIM6-2082.1+ in Fe-deficient PMHD medium; format: functional
[3] = system: Yersinia pestis; experiment: Bactericidal activity against Yersinia pestis KIM6-2082.1+ in PMHD medium at 2 times MIC after 3 days by colony counting; format: functional, organism-based
[4] = system: Yersinia pestis; experiment: Antimicrobial activity against Yersinia pestis KIM6-2082.1+ in PMHD medium supplemented with 100 uM FeCl3 after 26 hrs by spectrophotometric analysis; format: functional, organism-based
[5] = system: Yersinia pestis; experiment: Antimicrobial activity against Yersinia pestis KIM6-2082.1+ in PMHD medium after 26 hrs by spectrophotometric analysis; format: functional, organism-based
[6] = system: Mycobacterium tuberculosis; experiment: Ratio of IC50 for Mycobacterium tuberculosis H37Rv in GASTD medium supplemented with 100 uM FeCl3 to IC50 for Mycobacterium tuberculosis H37Rv in Fe-deficient GASTD medium; format: functional
Method in brief: (§1)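 Virulent H37Rv, twofold microdilution in iron-limiting GASTD or GASTD plus 100 μM FeCl3, started at OD600 0.001 from deferrated stocks. Compounds were added in DMSO (0.5% final) up to 500 μM or the solubility limit. Cultures sat stationary for 10 days at 37 °C, read at OD600. IC50 from sigmoidal fits to triplicates; MIC90 is the lowest concentration giving ≥90% inhibition versus DMSO controls. Ratios are +Fe/GASTD.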

[7] = system: Mycobacterium tuberculosis; experiment: Antimicrobial activity against Mycobacterium tuberculosis H37Rv in GASTD medium after 10 days by spectrophotometric analysis; format: functional, organism-based; settings: 240 h; method in brief: as §1
[8] = system: Mycobacterium tuberculosis; experiment: Bactericidal activity against Mycobacterium tuberculosis H37Rv in GASTD medium at MIC after 30 days by colony counting; format: functional, organism-based
Method in brief: (§2)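 Duplicate GASTD cultures were treated and incubated as in the growth assay (37 °C, 10 days), then serial 10-fold dilutions were plated on Middlebrook 7H11. Colonies were counted after 30 days at 37 °C and reported as CFU/mL. Bactericidal was defined as >99% killing relative to inoculum.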

[9] = system: Mycobacterium tuberculosis; experiment: Antimicrobial activity against Mycobacterium tuberculosis H37Rv in GASTD medium supplemented with 100 uM FeCl3 after 10 days by spectrophotometric analysis; format: functional, organism-based; settings: 240 h; method in brief: as §1
[10] = system: Yersinia pestis; experiment: Bacteriostatic activity against Yersinia pestis KIM6-2082.1+ in PMHD medium at MIC after 3 days by colony counting; format: functional, organism-based
[11] = system: Mycobacterium tuberculosis; experiment: Bactericidal activity against Mycobacterium tuberculosis H37Rv in GASTD medium at 2 times MIC after 30 days by colony counting; format: functional, organism-based; method in brief: as §2
[12] = system: Mycobacterium tuberculosis; experiment: Ratio of MIC90 for Mycobacterium tuberculosis H37Rv in GASTD medium supplemented with 100 uM FeCl3 to MIC90 for Mycobacterium tuberculosis H37Rv in Fe-deficient GASTD medium; format: functional; method in brief: as §1
[13] = system: HeLa; experiment: Cytotoxicity against human HeLa cells at 16 uM after 24 hrs by ATPLite assay; format: cell-based
Method in brief: (§3)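 HeLa cells in 96-well format, read with an ATPLite reagent-based viability assay. Cell–compound contact lasted 4 hr or 24 hr, and viability was expressed relative to untreated controls.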

[14] = system: HeLa; experiment: Cytotoxicity against human HeLa cells at 125 uM after 4 hrs by ATPLite assay; format: cell-based; method in brief: as §3
[15] = system: HeLa; experiment: Cytotoxicity against human HeLa cells at 21 uM after 24 hrs by ATPLite assay; format: cell-based; method in brief: as §3
[16] = system: HeLa; experiment: Cytotoxicity against human HeLa cells at 125 uM after 24 hrs by ATPLite assay relative to control; format: cell-based; method in brief: as §3
[17] = system: Yersinia pestis; experiment: Bacteriostatic activity against Yersinia pestis KIM6-2082.1+ in PMHD medium at 2 times MIC after 3 days by colony counting; format: functional, organism-based
[18] = system: Mycobacterium tuberculosis; experiment: Bactericidal activity against Mycobacterium tuberculosis H37Rv in GASTD medium at 4 times MIC after 30 days by colony counting; format: functional, organism-based; method in brief: as §2
[19] = system: HeLa; experiment: Cytotoxicity against human HeLa cells at 10 uM after 24 hrs by ATPLite assay; format: cell-based; method in brief: as §3
[20] = system: HeLa; experiment: Cytotoxicity against human HeLa cells at 7 uM after 24 hrs by ATPLite assay; format: cell-based; method in brief: as §3
[21] = system: Yersinia pestis; experiment: Bactericidal activity against Yersinia pestis KIM6-2082.1+ in PMHD medium at MIC after 3 days by colony counting; format: functional, organism-based
[22] = system: HeLa; experiment: Cytotoxicity against human HeLa cells at 0.2 uM after 24 hrs by ATPLite assay; format: cell-based; method in brief: as §3

Row | SMILES | Ratio [1] | Ratio IC50 [2] | Activity [3] | IC50 [4] [µM] | MIC90 [4] [µM] | IC50 [5] [µM] | MIC90 [5] [µM] | Ratio IC50 [6] | IC50 [7] [µM] | MIC90 [7] [µM] | IC50 [9] [µM] | MIC90 [9] [µM] | Activity [11] | Ratio [12] | further results
1 | CN[C@@H]1[C@H](O[C@H]2[C@H](O[C@H]3[C@H](O)[C@@H](O)[C@H](N=C(N)N)[C@@H](O)[C@@H]3N=C(N)N)O[C@@H](C)[C@]2(O)C=O)O[C@@H](CO)[C@H](O)[C@H]1O [STREPTOMYCIN] | 2 | 1 | Active | 1 | 2 (≈ 1.16 µg/mL) | 1 | 1 (≈ 0.582 µg/mL) | – | – | – | – | – | – | – | –
2 | O=C(NO)N1N=C(c2ccccc2O)C[C@H]1c1ccc(O)cc1 | – | >2 | – | > 31 | > 31 | 13 | > 31 | 1 | 42 | 125 (≈ 39.2 µg/mL) | 40 | > 31 | – | – | Activity [8]: Active
3 | CSC(=S)N/N=C/c1ccc(O)cc1 | – | >2 | – | > 233 | > 233 | 137 | 388 (≈ 87.8 µg/mL) | 1 | 31 | 59 (≈ 13.4 µg/mL) | 33 | 59 (≈ 13.4 µg/mL) | Active | 1 | Activity [10]: Active
4 | Cc1ccccc1[C@@H]1CC(c2ccccc2O)=NN1C(N)=S | – | – | – | > 31 | > 31 | > 62 | > 63 | 1 | 7 | 16 (≈ 4.98 µg/mL) | 7 | 16 (≈ 4.98 µg/mL) | Active | 1 | Activity [13]: 24%
5 | N/C(=N\O)N/N=C/c1ccccc1O | >2 | 4 | Active | 305 | > 500 | 70 | 250 (≈ 48.5 µg/mL) | 1 | 11 | 222 (≈ 43.1 µg/mL) | 15 | 26 (≈ 5.05 µg/mL) | Active | 1 | –
6 | N=C(NO)N1N=C(c2ccccc2O)C[C@H]1c1ccc(O)cc1 | >3 | >13 | Active | > 63 | > 63 | 5 | 21 (≈ 6.56 µg/mL) | 0.5 | 47 | 125 (≈ 39 µg/mL) | 22 | 31 (≈ 9.68 µg/mL) | Active | 0.2 | Activity [13]: Non-toxic; Activity [14]: Non-toxic; Activity [15]: Non-toxic; Activity [16]: 70%
7 | CSC(=S)N/N=C/c1ccccc1O | >4 | >15 | – | > 59 | > 59 | 4 | 15 (≈ 3.39 µg/mL) | 1 | 3 | 7 (≈ 1.58 µg/mL) | 2 | 6 (≈ 1.36 µg/mL) | – | 1 | Activity [17]: Active; Activity [18]: Active; Activity [19]: Non-toxic; Activity [20]: Non-toxic
8 | N=C(N)N1N=C(c2ccccc2O)C[C@H]1c1ccccc1O | >1 | >9 | – | > 63 | > 63 | 7 | 42 (≈ 12.4 µg/mL) | 1 | 44 | 66 (≈ 19.6 µg/mL) | 23 | 66 (≈ 19.6 µg/mL) | Active | 1 | Activity [21]: Active
9 | CSC(=S)N/N=C(\C)c1ccccc1O | 2 | >3 | Active | 156 | 233 (≈ 56 µg/mL) | 61 | 116 (≈ 27.9 µg/mL) | 1 | 4 | 10 (≈ 2.4 µg/mL) | 4 | 9 (≈ 2.16 µg/mL) | Active | 1 | Activity [19]: Non-toxic; Activity [20]: Non-toxic
10 | N=C(NO)N1N=C(c2ccccc2O)C[C@H]1c1ccccc1O | >1 | >4 | Active | > 16 | > 16 | 4 | 16 (≈ 5 µg/mL) | 1 | 37 | 125 (≈ 39 µg/mL) | 32 | > 125 | Active | >1 | Activity [13]: Non-toxic; Activity [15]: Non-toxic
11 | Oc1ccccc1C1=NN[C@H](c2ccccc2O)C1 | – | – | – | > 8 | > 8 | 9 | 31 (≈ 7.88 µg/mL) | 1 | 25 | 66 (≈ 16.8 µg/mL) | 18 | 59 (≈ 15 µg/mL) | Active | 1 | Activity [21]: Active
12 | Oc1ccc([C@@H]2CC(c3ccccc3O)=NN2)cc1 | – | >2 | – | > 31 | > 31 | 20 | > 31 | 1 | 46 | 125 (≈ 31.8 µg/mL) | 37 | 125 (≈ 31.8 µg/mL) | – | 1 | Activity [8]: Active
13 | O=C(NO)N1CCN(C(=S)N/N=C/c2ccccc2O)CC1 | >20 | >100 | – | > 4 | > 4 | 0.04 | 0.2 (≈ 0.0647 µg/mL) | – | 20 | > 31 | > 8 | > 8 | – | – | Activity [17]: Active; Activity [22]: Non-toxic
